Results as given in ChEMBL document CHEMBL3822431, “Hydroxychalcone inhibitors of Streptococcus mutans glucosyl transferases and biofilms as potential anticaries agents” (Bioorg Med Chem Lett, 2016).
pIC50: −log10 of the molar value.

How the values were obtained:
Streptococcus mutans = assay: Growth inhibition of Streptococcus mutans UA159 after 16 hrs; assay type: organism-based; details: Streptococcus mutans, UA159, 16 h; read-out: IC50
Procedure, shortened: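 S. mutans UA159 co-incubated with compound at various concentrations; growth measured at OD470.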

[1] = target: T1, Glucosyltransferase-S (Streptococcus mutans serotype c (strain ATCC 700610 / UA159)) (UniProt P49331); assay: Inhibition of Wild-type Streptococcus mutans UA159 glucosyltransferase D by zymography
T1 sequence (whole entry): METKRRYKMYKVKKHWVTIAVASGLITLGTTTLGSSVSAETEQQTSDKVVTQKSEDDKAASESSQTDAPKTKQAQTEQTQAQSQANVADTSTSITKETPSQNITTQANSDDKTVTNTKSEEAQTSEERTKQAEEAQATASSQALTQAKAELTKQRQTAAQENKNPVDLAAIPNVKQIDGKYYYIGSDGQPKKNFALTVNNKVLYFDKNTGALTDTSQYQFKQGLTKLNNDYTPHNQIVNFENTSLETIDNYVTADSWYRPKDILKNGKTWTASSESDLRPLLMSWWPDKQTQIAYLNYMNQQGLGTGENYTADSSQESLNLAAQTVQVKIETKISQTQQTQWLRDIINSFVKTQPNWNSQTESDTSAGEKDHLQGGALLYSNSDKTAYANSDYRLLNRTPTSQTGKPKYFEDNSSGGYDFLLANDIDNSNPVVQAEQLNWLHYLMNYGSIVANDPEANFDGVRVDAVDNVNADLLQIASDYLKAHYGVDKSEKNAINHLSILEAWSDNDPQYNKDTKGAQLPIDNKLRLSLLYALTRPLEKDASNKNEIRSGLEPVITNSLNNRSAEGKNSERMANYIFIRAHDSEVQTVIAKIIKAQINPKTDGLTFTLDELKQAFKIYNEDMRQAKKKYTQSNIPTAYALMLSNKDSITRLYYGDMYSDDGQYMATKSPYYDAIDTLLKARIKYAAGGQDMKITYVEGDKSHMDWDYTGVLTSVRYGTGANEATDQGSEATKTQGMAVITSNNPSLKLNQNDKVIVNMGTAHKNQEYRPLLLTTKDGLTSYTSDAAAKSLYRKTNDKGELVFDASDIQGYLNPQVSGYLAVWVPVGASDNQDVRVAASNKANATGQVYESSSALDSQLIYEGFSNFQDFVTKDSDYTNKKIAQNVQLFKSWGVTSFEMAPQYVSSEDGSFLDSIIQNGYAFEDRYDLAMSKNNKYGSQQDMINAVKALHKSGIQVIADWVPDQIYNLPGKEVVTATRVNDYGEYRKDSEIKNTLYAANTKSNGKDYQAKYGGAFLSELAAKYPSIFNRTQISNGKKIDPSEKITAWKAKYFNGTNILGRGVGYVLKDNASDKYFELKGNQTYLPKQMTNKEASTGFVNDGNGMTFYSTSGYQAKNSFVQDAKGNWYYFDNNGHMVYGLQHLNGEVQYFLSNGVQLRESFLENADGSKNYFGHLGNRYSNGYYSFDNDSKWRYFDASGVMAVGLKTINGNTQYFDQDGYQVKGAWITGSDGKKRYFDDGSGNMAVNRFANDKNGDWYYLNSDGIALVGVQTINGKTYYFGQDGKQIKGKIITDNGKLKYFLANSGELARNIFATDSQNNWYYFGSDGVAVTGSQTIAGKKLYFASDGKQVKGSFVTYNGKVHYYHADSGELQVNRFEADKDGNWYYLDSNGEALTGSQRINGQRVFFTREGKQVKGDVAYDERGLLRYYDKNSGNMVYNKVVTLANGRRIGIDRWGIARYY
Procedure, shortened: (§1)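 S. mutans UA159 wild type co-incubated with compound at different concentrations; Gtfs concentrated from supernatants, separated by SDS-PAGE and assayed by zymography, glucan band intensity reflecting enzyme activity.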

[2] = target: T2, Glucosyltransferase-SI (Streptococcus mutans serotype c (strain ATCC 700610 / UA159)) (UniProt P13470); assay: Inhibition of Wild-type Streptococcus mutans UA159 glucosyltransferase C by zymography; procedure, shortened: as §1
T2 sequence (whole entry): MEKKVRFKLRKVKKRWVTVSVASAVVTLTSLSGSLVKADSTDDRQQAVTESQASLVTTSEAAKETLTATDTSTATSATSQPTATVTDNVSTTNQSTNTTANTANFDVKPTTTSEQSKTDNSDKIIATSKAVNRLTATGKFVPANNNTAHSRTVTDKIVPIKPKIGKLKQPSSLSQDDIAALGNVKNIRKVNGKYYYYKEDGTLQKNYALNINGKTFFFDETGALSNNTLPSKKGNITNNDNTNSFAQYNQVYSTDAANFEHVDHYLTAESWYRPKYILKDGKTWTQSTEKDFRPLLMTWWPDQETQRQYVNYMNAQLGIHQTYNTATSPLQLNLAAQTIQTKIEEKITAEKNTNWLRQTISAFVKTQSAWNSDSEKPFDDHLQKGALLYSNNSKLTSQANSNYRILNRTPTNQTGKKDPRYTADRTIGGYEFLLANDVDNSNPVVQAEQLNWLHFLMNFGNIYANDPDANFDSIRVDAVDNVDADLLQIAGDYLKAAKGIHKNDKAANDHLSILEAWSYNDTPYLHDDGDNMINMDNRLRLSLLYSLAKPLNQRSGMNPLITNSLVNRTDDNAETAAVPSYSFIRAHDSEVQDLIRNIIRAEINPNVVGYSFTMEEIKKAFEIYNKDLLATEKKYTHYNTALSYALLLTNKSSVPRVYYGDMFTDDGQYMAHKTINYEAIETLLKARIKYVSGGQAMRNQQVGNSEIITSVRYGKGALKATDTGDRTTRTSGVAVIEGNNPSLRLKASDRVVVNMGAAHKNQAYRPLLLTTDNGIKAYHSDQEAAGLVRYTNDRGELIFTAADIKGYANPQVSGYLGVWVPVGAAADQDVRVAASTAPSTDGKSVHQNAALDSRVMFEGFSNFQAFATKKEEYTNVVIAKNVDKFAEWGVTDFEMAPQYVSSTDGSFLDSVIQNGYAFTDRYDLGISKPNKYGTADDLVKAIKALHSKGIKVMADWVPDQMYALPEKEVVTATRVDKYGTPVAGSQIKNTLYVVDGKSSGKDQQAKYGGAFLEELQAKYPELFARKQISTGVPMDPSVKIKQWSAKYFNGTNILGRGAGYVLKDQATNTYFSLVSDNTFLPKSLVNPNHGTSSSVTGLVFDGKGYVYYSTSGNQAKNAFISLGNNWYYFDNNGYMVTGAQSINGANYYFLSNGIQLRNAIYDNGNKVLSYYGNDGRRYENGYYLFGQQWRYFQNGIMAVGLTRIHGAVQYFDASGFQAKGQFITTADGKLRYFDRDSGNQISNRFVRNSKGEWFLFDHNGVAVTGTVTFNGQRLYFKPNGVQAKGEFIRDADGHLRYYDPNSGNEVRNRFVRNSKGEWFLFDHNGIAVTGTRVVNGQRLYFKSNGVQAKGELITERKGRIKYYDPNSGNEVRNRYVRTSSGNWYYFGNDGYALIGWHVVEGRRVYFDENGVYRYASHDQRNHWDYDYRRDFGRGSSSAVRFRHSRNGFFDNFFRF

| inhibition [1] | inhibition [2] | SMILES | pIC50 (Streptococcus mutans) |
| --- | --- | --- | --- |
| – | – | O=C(/C=C/c1ccc(O)cc1O)c1ccc(O)cc1 | 2.97 |
| Dose-dependent effect | Dose-dependent effect | O=C(/C=C\c1ccc(O)cc1O)c1cccc(O)c1 | – |
